Test results taken from paper PMC10360211 (Science (New York, N.Y.), 2022).
Entries after “also recorded” stand apart in the source; their conditions may differ. Like-named read-outs stand apart in the source and are kept apart here.

What was measured:
[1] = biological target: T1, human α2AAR (Homo sapiens, UniProt P08913); assay: Internalization assay with rGFP-CAAX and rGFP-FYVE biosensors; type: cell-based; settings: for receptor internalization: both biosensors
T1 sequence (P08913 1-465): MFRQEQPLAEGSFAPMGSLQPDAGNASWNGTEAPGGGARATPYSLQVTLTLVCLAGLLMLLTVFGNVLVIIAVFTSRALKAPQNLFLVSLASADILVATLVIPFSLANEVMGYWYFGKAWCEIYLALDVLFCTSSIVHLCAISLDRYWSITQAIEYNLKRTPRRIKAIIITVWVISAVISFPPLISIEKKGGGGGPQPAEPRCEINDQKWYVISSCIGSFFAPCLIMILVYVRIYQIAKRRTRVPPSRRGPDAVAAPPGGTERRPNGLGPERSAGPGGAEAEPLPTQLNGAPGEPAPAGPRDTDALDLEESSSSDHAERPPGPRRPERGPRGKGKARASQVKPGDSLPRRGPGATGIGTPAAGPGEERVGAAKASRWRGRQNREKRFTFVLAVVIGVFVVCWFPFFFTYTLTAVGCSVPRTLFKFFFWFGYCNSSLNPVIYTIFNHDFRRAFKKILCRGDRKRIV

[2] = tested on: α2AAR D128^3.32 mutant receptors; type: cell-based, human
[3] = biological target: T1, human α2AAR; assay: ebBRET-based EMTA G protein and β-arrestin coupling panel; type: cell-based
How it was run: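 ebBRET in HEK293SL cells transfected with premixed biosensor DNA plus α2AAR using PEI (3:1). DNA was 0.57 μg, or 1 μg total for G12/13, and cells were seeded at 3.5×10^4 cells/well for 48 h. Gα activation was read as translocation of RlucII-tagged effectors (p63-RhoGEF for Gq/11, Rap1-GAP for Gi/o, PDZ-RhoGEF for G12/13) to rGFP-CAAX. β-arrestin-1/2-RlucII was also read against rGFP-CAAX. Cells sat in Tyrode HEPES 1 h, then received increasing compound concentrations 10 min at 37°C, with 1 μM Prolume purple for the final 6 min.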

[4] = tested on: mice; assay: Constipation assay; settings: i.p.; morphine 10 mg/kg, dexmedetomidine 30 μg/kg, ‘9087 5 mg/kg; versus vehicle
[5] = tested on: α2AAR D79N mutant mice; assay: Tail flick; type: in vivo; settings: tail flick 50°C, versus WT
How it was run: (§1)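 WT and α2AAR D79N mice were habituated for 1 h in cylinders and tested 30 min after s.c. dosing. The tail was immersed in a 50°C water bath to measure heat sensitivity. The experimenter was blind to treatment.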

[6] = biological target: T2, human α2BAR (Homo sapiens, UniProt P18089); assay: Radioligand binding, human α2BAR; settings: read-out: Kd of radioligand; saturation, HEK293T membranes
T2 sequence (P18089 1-450): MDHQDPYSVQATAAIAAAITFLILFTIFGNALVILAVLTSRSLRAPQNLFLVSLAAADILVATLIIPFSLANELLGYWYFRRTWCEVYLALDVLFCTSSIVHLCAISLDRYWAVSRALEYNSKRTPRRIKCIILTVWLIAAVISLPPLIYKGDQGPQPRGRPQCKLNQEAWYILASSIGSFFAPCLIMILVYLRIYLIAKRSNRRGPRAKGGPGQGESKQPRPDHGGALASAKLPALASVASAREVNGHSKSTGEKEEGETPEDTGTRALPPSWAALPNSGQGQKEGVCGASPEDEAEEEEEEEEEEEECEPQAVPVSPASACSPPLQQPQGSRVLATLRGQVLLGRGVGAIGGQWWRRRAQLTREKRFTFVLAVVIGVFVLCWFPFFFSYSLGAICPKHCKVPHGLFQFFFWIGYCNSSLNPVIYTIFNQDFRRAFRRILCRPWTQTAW

[7] = biological target: T1, human α2AAR; assay: Radioligand binding, human α2AAR; settings: read-out: Kd of radioligand; saturation, HEK293T membranes
[8] = biological target: T3, human α2C (Homo sapiens, UniProt P18825); assay: Radioligand binding, α2C; settings: read-out: Kd of radioligand; saturation, HEK293T membranes
T3 sequence (P18825 1-462): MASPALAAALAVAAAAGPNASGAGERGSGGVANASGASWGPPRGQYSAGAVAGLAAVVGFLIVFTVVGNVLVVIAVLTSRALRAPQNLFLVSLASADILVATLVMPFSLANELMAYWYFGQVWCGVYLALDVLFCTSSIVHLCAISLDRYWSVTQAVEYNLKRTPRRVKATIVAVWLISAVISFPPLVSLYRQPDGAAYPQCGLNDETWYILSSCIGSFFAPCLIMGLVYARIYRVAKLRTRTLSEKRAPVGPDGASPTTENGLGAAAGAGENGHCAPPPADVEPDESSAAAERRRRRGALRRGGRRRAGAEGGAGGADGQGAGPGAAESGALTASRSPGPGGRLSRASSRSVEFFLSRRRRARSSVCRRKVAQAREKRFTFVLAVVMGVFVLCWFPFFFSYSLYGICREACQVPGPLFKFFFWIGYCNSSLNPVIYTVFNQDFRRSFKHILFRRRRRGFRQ

[9] = biological target: T4, murine α2AAR (Mus musculus, UniProt Q01338); assay: Radioligand binding, murine α2AAR; settings: read-out: Kd of radioligand; saturation, HEK293T membranes
T4 sequence (Q01338 1-465): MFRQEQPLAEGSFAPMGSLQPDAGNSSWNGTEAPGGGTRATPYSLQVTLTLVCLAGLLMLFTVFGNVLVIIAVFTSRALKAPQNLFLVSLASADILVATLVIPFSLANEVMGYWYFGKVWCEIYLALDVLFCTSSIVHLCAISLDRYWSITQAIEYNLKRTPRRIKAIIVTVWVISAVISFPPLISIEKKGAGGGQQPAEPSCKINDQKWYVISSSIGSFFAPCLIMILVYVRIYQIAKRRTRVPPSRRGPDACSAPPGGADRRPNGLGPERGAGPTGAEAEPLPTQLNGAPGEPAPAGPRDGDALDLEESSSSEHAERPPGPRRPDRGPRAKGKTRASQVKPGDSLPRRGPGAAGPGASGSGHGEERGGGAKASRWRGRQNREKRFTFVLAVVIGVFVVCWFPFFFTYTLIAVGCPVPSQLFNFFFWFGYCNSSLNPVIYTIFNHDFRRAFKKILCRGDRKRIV

[10] = biological target: α2AAR D128^3.32 mutant receptors (Homo sapiens, UniProt P08913, D128A); type: cell-based; settings: D128^3.32A versus wild type
[11] = tested on: mice; assay: Rotarod motor test; type: in vivo
How it was run: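 Mice were first trained three times for 5 min on an accelerating rotating rod before any compound. They were then tested 30 min after s.c. dosing, with the experimenter blind to treatment.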

[12] = biological target: T1, human α2AAR; assay: Gαi BRET G protein activation assay; type: cell-based
How it was run: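 HEK293T cells were co-transfected with α2AAR, Gαi1-RLucII, Gβ1 and Gγ2-GFP10. After 48 h the medium was replaced with PBS and cells were stimulated with ligand for 10 min at 37°C. Coelenterazine 400a (2.5 µM final) was added 5 min before reading. BRET was taken as acceptor/donor emission (515/410 nm) and normalised to buffer (0%) and maximal norepinephrine (100%). There were 3–17 experiments, each in duplicate. Receptor surface expression was checked by anti-FLAG ELISA.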

[13] = tested on: spared nerve injury (SNI) mice; assay: SNI model of neuropathic pain, mechanical; type: in vivo
How it was run: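 Spared nerve injury: under isoflurane, two of the three sciatic nerve branches were ligated and transected distally, leaving the sural nerve intact. Testing was done 7–14 days after injury. Atipamezole (2 mg/kg i.p.) was given 15 min before s.c. agonist, and testing followed 30 min after agonist. Hindpaw thresholds were measured with von Frey filaments by the up-down method, by a blinded experimenter.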

[14] = Metabolic stability in rat liver microsomes; type: in vitro ADME; settings: male rat liver microsomes, 1 hour, 20 μM
How it was run: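 Pooled male Sprague Dawley rat liver microsomes (0.25 mg protein per tube) were incubated with test compound or a positive control (20 µM final). Buffer was 50 mM Tris, 5 mM MgCl2, pH 7.4. Incubation was at 37°C on a rotating carousel.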

[15] = tested on: naïve (uninjured) mice; assay: Mechanical withdrawal thresholds in naïve mice; type: in vivo; settings: 5 mg/kg s.c.
How it was run: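 Uninjured mice were habituated for 1 h in Plexiglas cylinders and tested 30 min after s.c. dosing. Hindpaw mechanical thresholds were found with von Frey filaments by the up-down method. The experimenter was blind to treatment, and animals were randomly assigned to compound or vehicle.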

[16] = tested on: mice; assay: Tail flick; type: in vivo; settings: tail flick 50°C, s.c.
How it was run: as §1

[17] = Pharmacokinetics in mice; type: in vivo; settings: 10-mg/kg i.v. and 30-mg/kg p.o.
How it was run: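 C57BL/6 mice were dosed 10 mg/kg i.v. or 30 mg/kg p.o., with vehicle-dosed groups alongside. One analogue was formulated in 20% v/v HβCD in saline. Sparse sampling used three mice per time point (one for vehicle). Blood was drawn from the orbital sinus into K3EDTA under tribromoethanol (150 mg/kg i.p.), and plasma was spun at 4000 rpm, 10 min, 4°C. Brain was homogenised in ice-cold PBS. Samples were analysed by HPLC-MS/MS; values below LLOQ were set to zero.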

α2AAR D128^3.32 mutant receptors (Homo sapiens, UniProt P08913, D128A), sequence (P08913 whole entry D128A): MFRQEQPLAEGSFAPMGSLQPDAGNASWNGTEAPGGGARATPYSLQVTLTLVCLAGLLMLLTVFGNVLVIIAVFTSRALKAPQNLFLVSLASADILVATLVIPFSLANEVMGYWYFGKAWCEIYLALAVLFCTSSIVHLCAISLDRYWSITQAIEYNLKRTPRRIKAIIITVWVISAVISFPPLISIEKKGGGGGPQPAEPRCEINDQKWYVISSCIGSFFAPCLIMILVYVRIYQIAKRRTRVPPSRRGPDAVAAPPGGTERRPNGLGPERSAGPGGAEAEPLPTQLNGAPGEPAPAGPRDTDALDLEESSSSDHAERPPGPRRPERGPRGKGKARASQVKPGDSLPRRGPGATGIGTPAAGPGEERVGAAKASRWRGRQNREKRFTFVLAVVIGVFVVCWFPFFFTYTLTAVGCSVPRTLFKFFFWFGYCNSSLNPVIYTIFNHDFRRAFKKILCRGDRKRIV

For NC[C@H](O)c1ccc(O)c(O)c1 [norepinephrine], the receptor internalization [1] was “comparable responses for both biosensors”, the “Gi activation and β-arrestin recruitment on substitutions to D128^3.32” value [2] was “almost complete loss” and the “G protein and β-arrestin subtype signaling profile” value [3] was “strongly activated multiple additional G proteins and β-arrestins”.
With CN1CC[C@]23c4c5ccc(O)c4O[C@H]2[C@@H](O)C=C[C@H]3[C@H]1C5 [morphine] the “constipation, accumulated pellets over 6 hours” value [4] was “induced constipation” and the “analgesia in D79N mutant mice” value [5] was “does not affect; also recorded: not significantly altered by the mutation”.
For COC1(C2=NCCN2)COc2ccccc2O1 (centres unmarked) [[^3H]RX82,1002], the Kd [6] was 2.3 ± 0.52 nM, the Kd [7] was 0.54 ± 0.024 nM and the Kd [8] was 0.58 ± 0.11 nM. For the same compound, the Kd [9] was 1.8 ± 0.61 nM.
For Cc1cccc([C@H](C)c2cnc[nH]2)c1C [dexmedetomidine], the receptor internalization [1] was “about half of this response”, the “Gi EC50 fold higher” value [10] was 170,000 fold and the “Gi activation and β-arrestin recruitment on substitutions to D128^3.32” value [2] was “almost complete loss”. The “analgesia in D79N mutant mice” value [5] was “no longer induced analgesia in the mutant mice”, the “analgesia in D79N mutant mice” value ([5]; listed as DEX) was “substantially decreases the analgesia” and the “motor impairment and sedation” value [11] was “complete sedation; also recorded: full sedation”. For the same compound, the “motor impairment and sedation” value ([11]; listed as DEX) was “significant impairment and complete sedation at higher doses” and the “G protein and β-arrestin subtype signaling profile” value [3] was “strongly activated multiple additional G proteins and β-arrestins”.
In the case of Clc1ccc2cccc(Nc3ccncc3)c2c1 [PS75], the receptor internalization [1] is reported as “negligible receptor internalization”, the “disappearance of α2AARs from the plasma membrane” value ([1]; α2AAR-RlucII/rGFP-CAAX biosensor) is reported as “no effect” and the “relocalization of the receptors in endosomes” value ([1]; α2AAR-RlucII/rGFP-FYVE biosensor) is reported as “marginal effect at the highest concentrations”. For the same compound, the “increased potency compared with ‘9087” value ([12]; Gi activation) was 11 fold, the “Emax, Gi activation” value ([12]; Gαi BRET, % of norepinephrine response) was 82% and the EC50 ([12]; abstract) was 4.8 nM. For the same compound, the “effect of atipamezole on the agonist's effect” value ([13]; atipamezole 2 mg/kg i.p. 15 min before agonist) was “partially reversed”, the “effect on mechanical thresholds / allodynia” value ([13]; s.c.) was “completely reversed the mechanical hypersensitivity” and the metabolic stability [14] was “remain largely unmodified”. The “baseline mechanical withdrawal thresholds” value [15] was “did increase the mechanical thresholds”, the withdrawal latencies [16] was “increased withdrawal latencies” and the “analgesia in D79N mutant mice” value [5] was “substantially decreases the analgesia”. For the same compound, the “reduction of analgesia in D79N mutant mice” value [5] was greater than 50%, the “oral bioavailability” value [17] was “fully bio-available” and the “motor impairment and sedation” value [11] was “did not have an effect on the rotarod test; also recorded: do not cause sedation or motor impairment at analgesic doses”. For the same compound, the “G protein and β-arrestin subtype signaling profile” value [3] was “preferentially activated Gi, Go, and Gz (Gi/o/z) signaling; also recorded: retained the preferential signaling through the Gi/o versus other G protein families and β-arrestins”.
For Brc1c(NC2=NCCN2)ccc2nccnc12 [brimonidine], the receptor internalization [1] was “comparable responses for both biosensors” and the “G protein and β-arrestin subtype signaling profile” value [3] was “strongly activated multiple additional G proteins and β-arrestins”.
